GPR7 antag = GPR7 receptor antagonists, primary screen, cell-based, fluorescence, single concentration; Neuropeptides B/W receptor type 1 (Homo sapiens), P48145; GPR7-expressing cells, fluorescence antagonist assay; inhibition, % at 4.4 µM; 290,000 compounds, 1.1% hits; AID 1861, 2009; in the data active = inhibition above about 16%, passing the limit was not always enough;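 note: cells stimulated with the agonist NPW; 0% = agonist with vehicle and 100% = vehicle without agonist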
CHO parental Ca = ATP-evoked calcium signal inhibitors, parental CHO, primary screen, counter-screen for OX1R antagonist project, cell-based, fluorescence, Fluo-8 calcium dye. parental CHO-K1, ATP-induced calcium, Fluo-8 fluorescence. inhibition, % at 5.6 µM. 330,000 compounds, 0.63% hits. AID 463079, 2010;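 active = inhibition above that plate's mean sample inhibition plus 3 SD, cut at about 26% in these data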;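 note: 0% = ATP-challenged DMSO wells and 100% = DMSO wells without ATP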
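material = parental CHO cells | also added = ATP as calcium-mobilizing challenge | dosing = single point at 5.6 µM | detection = intracellular calcium via Fluo-8 no-wash fluorescent dye | read-out = % inhibition | benchmarks = low control ATP plus DMSO, high control DMSO only | repeats = one well per compound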
OX1R antag-1 = OX1R (HCRTR1) antagonists, primary screen, fluorescence, CHO/OX1R cells, Fluo-8 calcium, orexin A; Orexin/Hypocretin receptor type 1 (Homo sapiens), O43613; Fluo-8 calcium fluorescence; inhibition, % at 5 µM; 330,000 compounds, 0.43% hits; AID 434989, 2010;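 active = inhibition above its plate's threshold, mean inhibition of all tested compounds on the plate plus 3 SD, cut at about 37% in these data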;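 note: 0% = orexin A challenge wells and 100% = SB-334867-A antagonist wells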
Target sequence (O43613 whole entry, looked up): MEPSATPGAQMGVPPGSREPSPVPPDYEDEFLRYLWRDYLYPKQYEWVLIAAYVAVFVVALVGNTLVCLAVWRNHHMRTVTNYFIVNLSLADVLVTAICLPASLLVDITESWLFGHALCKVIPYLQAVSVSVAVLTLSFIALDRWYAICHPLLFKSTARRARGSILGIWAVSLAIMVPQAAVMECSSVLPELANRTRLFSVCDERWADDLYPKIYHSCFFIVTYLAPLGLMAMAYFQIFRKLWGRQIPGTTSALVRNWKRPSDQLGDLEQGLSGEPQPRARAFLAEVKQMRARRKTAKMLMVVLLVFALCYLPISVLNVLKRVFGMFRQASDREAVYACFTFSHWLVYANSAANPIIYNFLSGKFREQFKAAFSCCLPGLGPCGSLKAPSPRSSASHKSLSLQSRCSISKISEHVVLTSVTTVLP
OX1R antag-2 = antagonists of human orexin 1 receptor (OX1R) | 330,000 compounds, 1.8% hits | Orexin/Hypocretin receptor type 1 (Homo sapiens), O43613 | OX1R-expressing cells, FRET antagonist read-out | inhibition, % at 6.6 µM; in the data active = inhibition mostly above about 38%, no sharp cut-off; inactive = mostly below about 40%;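 note: 0% = agonist challenge alone and 100% = reference antagonist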
TAAR1 antagonist = human TAAR1 antagonists, primary screen, Fluo-8 calcium fluorescence, CHO RD-HGA16 cells; Trace amine-associated receptor 1 (Homo sapiens), Q96RJ0; antagonist; inhibition, % at 3 µM; 360,000 compounds, 1.5% hits;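 active = inhibition above a per-plate cutoff, the mean inhibition of test compounds on that plate plus 3 SD, cut at about 49% in these data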;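 note: 0% = DMSO plus EC80 beta-PEA response and 100% = DMSO alone without agonist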
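Material: CHO RD-HGA16 cells bearing hTAAR1; compound dosing: one-point dosing, 3 µM nominal final; schedule: dye loading 75 min at 37 °C, then 30 min room temperature; measured by: calcium fluorescence with Fluo-8; control set: vehicle and agonist controls; replication: n of 1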
TAAR1 ag = human TAAR1 agonists, primary screen, Fluo-8 calcium fluorescence, CHO RD-HGA16 cells. vehicle wells 0%, saturating PEA agonist 100%. activation, % at 3 µM. 360,000 compounds, 0.99% hits. AID 624467, 2012;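 active = activation above the mean activation of all test compounds in the run plus 3 SD, cut at about 38% in these data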
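Assay system – CHO-derived RD-HGA16 cells with stable Gα16 and human TAAR1 · Compound dosing – one-point dosing at 3 µM (nominal) · Incubation – 17-24 h seeding, 75 min 37 °C dye, 30 min RT · Measured by – kinetic Fluo-8 calcium fluorescence · Control set – DMSO vehicle as 0%, PEA at EC100 as 100% · Repeats – single well for each compound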
TAAR1 nonsel count = nonselective antagonists in TAAR1 counter-screen cells, counter-screen for hTAAR1 antagonist project, cell-based, fluorescence, calcium | shares compounds with TAAR1 antagonist | inhibition, % at 3 µM | counterscreen cell line, antagonist mode | 2,400 compounds, 77% hits; in the data active = inhibition above about 22%;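 note: CHO-Ga16 host cells stimulated with ATP at an EC80 level; 0% = agonist EC80 plus vehicle and 100% = vehicle without agonist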
TAAR1 ant conf = human TAAR1 antagonists, retest of hits, confirmation, cell-based, fluorescence; shares compounds with TAAR1 antagonist; TAAR1-expressing cells, fluorescence antagonist read-out; inhibition, % at 3 µM; 2,400 compounds, 40% hits; AID 651785, 2012; in the data active = inhibition above about 49%;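 note: CHO-Ga16 host cells challenged with agonist PEA near its EC80; 0% = agonist at EC80 plus vehicle and 100% = vehicle with no agonist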
Ga16 nonsel ag = calcium activation in Ga16-expressing cells, counter-screen for TAAR1 antagonist project, cell-based, fluorescence; shares compounds with TAAR1 antagonist; activation, % at 3 µM; 2,400 compounds, 18% hits; agonist counterscreen; in the data active = activation above about 12%;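 note: 0% = vehicle wells and 100% = saturating stimulus response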
TAAR1 ag count = TAAR1 activation by candidate antagonists – cell-based, fluorescence, counter-screen for TAAR1 antagonist project; shares compounds with TAAR1 antagonist; hTAAR1 cell line, agonist mode; activation, % at 3 µM; 2,400 compounds, 2% hits; AID 651955, 2012; in the data active = activation above about 37%;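 note: CHO cells stably expressing TAAR1 with calcium dye readout; 0% = DMSO vehicle and 100% = full agonist response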
Active calls of the source: *; . = no result given. An excerpt weighted towards active compounds, which were near 4.6% of everything screened.

SMILES	GPR7 antag	CHO parental Ca	OX1R antag-1	OX1R antag-2	TAAR1 antagonist	TAAR1 ag	TAAR1 nonsel count	TAAR1 ant conf	Ga16 nonsel ag	TAAR1 ag count
Cc1ccc(S(=O)(=O)CC(O)COc2ccc(C#N)cc2)cc1 (stereo not given)	-9	7	-17	3	5	5	.	.	.	.
COc1ccc(C(=O)NCC(=O)N2CCC(Cc3ccccc3)CC2)cc1OC	.	.	.	.	-5	0	.	.	.	.
O=C(CN1CCC(NC(=O)c2ccco2)CC1)Nc1ccccc1C(F)(F)F	-17	-19	-12	12	4	-2	.	.	.	.
COc1cc(-c2[nH]nc3c2C(c2ccoc2)C(C#N)=C(N)O3)cc(OC)c1OC (stereo not given)	-5	-16	-7	16	74*	27	34*	57*	9	11
CCN(c1ccccc1)S(=O)(=O)c1ccc(NC(=S)NC(=O)c2ccc(Br)o2)cc1	-2	0	-22	13	64*	8	33*	40	8	0
Cc1cc(F)ccc1-c1cc(C(=O)NCc2ccccc2)[nH]n1	.	.	.	.	0	2	.	.	.	.
O=c1c2ccccc2nc(/C=C/c2cc(Br)ccc2O)n1CCCO	-1	-12	10	7	58*	13	13	20	6	11
CC(=O)c1cccc(NS(=O)(=O)c2ccc(-c3cc(C)no3)s2)c1	3	14	21	25	-3	5	.	.	.	.
CC(C)C(=O)Nc1cccc(C(=O)OCC(=O)c2ccc(Cl)cc2Cl)c1	-8	-4	-18	12	78*	19	54*	61*	14*	7
COc1ccc(CCNC2=C(Cl)C(=O)N(CCc3ccccc3)C2=O)cc1OC	-8	-14	-26	23	74*	13	38*	46	8	4
Cc1cccc(C(=O)Nc2ccc(C(=O)/C=C/c3cccnc3)cc2)c1	15	-7	-16	22	60*	18	33*	54*	13*	9
O=C(Nc1cccc(-c2cnc3ccccc3n2)c1)C1CC(=O)N(c2ccccc2)C1 (stereo not given)	-11	-15	-25	9	80*	20	45*	63*	16*	18
COc1cc(C(=O)NCc2nnc(SCC(=O)N3CCOCC3)o2)cc(OC)c1OC	-14	2	-6	-5	-5	11	.	.	.	.
Cc1cc(C(C)(C)C)cc(C)c1CCNC(=O)c1ccc[n+]([O-])c1	-20	-12	-15	7	-4	15	.	.	.	.
COc1cccc2sc3ccc(C#CC4(O)CCCCC4)cc3c(=O)c12	-10	-23	-27	11	60*	16	22*	31	6	4
c1ccc(-c2nc(SCc3nc4ccccc4[nH]3)c3oc4ccccc4c3n2)cc1	.	-13	-2	14	54*	2	18	15	1	-2
CC(C)c1cccc(-c2ccc3c(c2)S(=O)(=O)c2cccc(C(=O)NCc4ccccc4Cl)c2C3=O)c1	.	-17	-9	5	.	.	.	.	.	.
Cc1sc2ncnc(N3CCC(C(=O)N(C)CC(=O)Nc4ccccc4Cl)CC3)c2c1C	13	-17	-14	14	64*	11	25*	41	9	5
CCOc1ncccc1C(=O)OCC(=O)NCCc1ccc(S(N)(=O)=O)cc1	.	-7	-3	4	0	0	.	.	.	.

Assay outcomes: PubChem BioAssay, The Scripps Research Institute Molecular Screening Center
